Here are results for eight compounds from ChEMBL document CHEMBL4011638, “Semisynthetic Flavone-Derived Antimicrobials with Therapeutic Potential against Methicillin-Resistant Staphylococcus aureus (MRSA)” (J Med Chem, 2017).

Converted amounts (≈) assume the structure as drawn. The source made the active and inactive calls. The calls are words filed in the database; no cut-off is given here. A value given as a limit tells only on which side of the number the result lay.

Assay [1] deals with Staphylococcus aureus. Description: Antibacterial activity against methicillin-resistant Staphylococcus aureus DM 9808R after 24 hrs by broth microdilution method. Type of assay: functional. An outline of the steps: (§1)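 Broth microdilution per CLSI in cation-adjusted Mueller−Hinton broth, in tubes. Compounds dissolved in H2O or DMF, then diluted in PBS to 1000 μg/mL stocks. Serial 2-fold dilutions were made, with final DMF 2.5%. Organisms were grown on TSA at 35 °C for 20 h and adjusted to ~5× 10^5 CFU/mL. Tubes were incubated at 35 °C for 24 h. MIC was the lowest concentration with no visible growth versus control. Biological replicates.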
On the technique in general: Broth dilution looks for growth in wells or tubes with falling amounts of substance.

The subject of assay [2] is Staphylococcus aureus. The experiment in a line: Antibacterial activity against Staphylococcus aureus DM4001R after 24 hrs by broth microdilution method. It counts as functional. An outline of the steps:
as §1

The subject of assay [3] is Staphylococcus aureus. The experiment in a line: Antibacterial activity against methicillin-resistant Staphylococcus aureus DM 21455 after 24 hrs by broth microdilution method. It counts as functional. The following applies: DM 21455, 24 h. An outline of the steps:
as §1

Assay [4] deals with Bacillus cereus. Description: Antibacterial activity against Bacillus cereus ATCC 11778 after 24 hrs by broth microdilution method. Type of assay: functional. The following applies: ATCC 11778, 24 h. The gist of the method: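 MIC by CLSI broth microdilution in cation-adjusted Mueller–Hinton broth, tubes. Compounds in H2O or DMF, diluted in PBS to 1000 μg/mL stocks, then serial 2-fold dilutions (final DMF 2.5%). Inoculum ~5×10^5 CFU/mL from TSA plates grown 35 °C 20 h. Incubation 35 °C 24 h; MIC = no visible growth vs control. Biological replicates.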

For assay [5], the system named is Staphylococcus aureus. The experiment in a line: Antibacterial activity against methicillin-sensitive Staphylococcus aureus DM4583R after 24 hrs by broth microdilution method. It counts as functional. The gist of the method: as §1
Assay [6] concerns Staphylococcus aureus. The experiment in a line: Antibacterial activity against methicillin-sensitive Staphylococcus aureus DM4400R after 24 hrs by broth microdilution method. Type of assay: functional. The gist of the method: as §1
Assay [7] concerns Staphylococcus aureus. The experiment in a line: Antibacterial activity against methicillin-sensitive Staphylococcus aureus DM4299 after 24 hrs by broth microdilution method. The following applies: DM4299, 24 h. Type of assay: functional. The gist of the method: as §1
Assay [8] concerns Staphylococcus aureus. Description: Antibacterial activity against methicillin-sensitive Staphylococcus aureus ATCC 29213 after 24 hrs by broth microdilution method. The note with it: ATCC 29213, 24 h. Type of assay: functional. The gist of the method: as §1
In assay [9] the test system is Staphylococcus aureus. The experiment in a line: Antibacterial activity against methicillin-sensitive Staphylococcus aureus ATCC 6538 after 24 hrs by broth microdilution method. It counts as functional. The following applies: ATCC 6538, 24 h. The gist of the method: as §1
Assay [10] deals with Staphylococcus aureus. The experiment in a line: Antibacterial activity against methicillin-sensitive Staphylococcus aureus ATCC 29737 after 24 hrs by broth microdilution method. Type of assay: functional. The following applies: ATCC 29737, 24 h. An outline of the steps: as §1
The test system of assay [11] is Staphylococcus aureus. The experiment in a line: Antibacterial activity against methicillin-resistant Staphylococcus aureus DB6506 after 24 hrs by broth microdilution method. The note with it: DB6506, 24 h. Type of assay: functional. The gist of the method:
as §1

Assay [12] deals with Staphylococcus aureus. The experiment in a line: Antibacterial activity against methicillin-resistant Staphylococcus aureus DB68004 after 24 hrs by broth microdilution method. Type of assay: functional. The note with it: DB68004, 24 h. The gist of the method:
as §1

Assay [13] concerns Staphylococcus aureus. Description: Antibacterial activity against methicillin-resistant Staphylococcus aureus DB57964 after 24 hrs by broth microdilution method. It counts as functional. The following applies: DB57964, 24 h. The gist of the method: as §1
The test system of assay [14] is Staphylococcus aureus. Description: Antibacterial activity against methicillin-resistant Staphylococcus aureus ATCC 43300 after 24 hrs by broth microdilution method. Type of assay: functional. The following applies: ATCC 43300, 24 h. An outline of the steps: as §1
In assay [15] the test system is Staphylococcus aureus. Description: Antibacterial activity against methicillin-resistant Staphylococcus aureus ATCC 700699 after 24 hrs by broth microdilution method. The following applies: ATCC 700699, 24 h. It counts as functional. The gist of the method:
as §1

In assay [16] the test system is Staphylococcus aureus. Description: Antibacterial activity against methicillin-resistant Staphylococcus aureus BAA-38 after 24 hrs by broth microdilution method. It counts as functional. The following applies: BAA-38, 24 h. An outline of the steps: as §1
Assay [17] is described as follows: Ratio of HC50 for New Zealand white rabbit RBC to MIC for methicillin-sensitive Staphylococcus aureus DM4583R. The gist of the method:
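HC50 measured on fresh New Zealand white rabbit RBCs, washed three times in PBS, at 4% v/v final. Cells were incubated with 2-fold serial dilutions (DMF final 0.5%) at 37 °C for 1 h, then centrifuged. Supernatant absorbance was read at 576 nm, with PBS as 0% and 2% Triton X-100 as 100% lysis. HC50 is the concentration lysing 50% of cells, divided by MIC from broth microdilution.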

Assay [18] has as its system Staphylococcus aureus. Description: Induction of plasma membrane permeability in methicillin-resistant Staphylococcus aureus DM9808R assessed as increase in fluorescence intensity at 12.5 ug/ml measured every 1 sec for 50 mins by SYTOX green dye based fluorimetric assay. It counts as functional. The gist of the method:
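Exponential-phase MRSA DM9808R grown on TSA, washed twice and resuspended in PBS (10 mM, pH 7) to OD600 0.2. Cells were loaded with 0.3 μM SYTOX Green in the dark until fluorescence stabilized. Test samples were then added (final DMF 0.5%). Fluorescence at ex 504/em 523 nm was recorded every 1 s for 50 min. Biological replicates.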

The test system of assay [19] is Lipid bilayer. The experiment in a line: Membrane permeabilization activity in DOPE/DOPG large unilamellar liposomes assessed as leakage of calcein at 1:4 to 1:8 compound to lipid ratio by fluorescence assay.

As usually defined, the MIC is the lowest concentration that inhibits growth of the organism. Higher therefore signals weaker potency. In the case of `COc1ccc(-c2oc3c(CC=C(C)C)c(O)cc(O)c3c(=O)c2O)cc1` [ICARITIN], the MIC in assay [1] was determined as 50 µg/mL; in [2], 50 µg/mL; in assay [3] it was 50 µg/mL; in assay [4], 136 µM; in assay [5] it was 50 µg/mL (≈ 136 µM); in assay [6], 50 µg/mL (≈ 136 µM). Further, the MIC in assay [7], in assay [8], in [9], in assay [10], in [11] and in assay [12] was 50 µg/mL (≈ 136 µM) in each case. Besides, the MIC in assay [13], in assay [14], in assay [15] and in assay [16] was 50 µg/mL (≈ 136 µM) each time. For the same compound, the Ratio in [17] was over 8. Further, the result in assay [18] was inactive. Moreover, the Activity in [19] is under 5%.
With `COc1ccc(-c2oc3c(CC=C(C)C)c(OCC(=O)N[C@@H](CCCNC(=N)N)C(=O)OC(C)(C)C)cc(O)c3c(=O)c2OCC(=O)N[C@@H](CCCNC(=N)N)C(=O)OC(C)(C)C)cc1`, the MIC in assay [1] was determined as 3.4 µM; in [2], 3.4 µM; in assay [3], 6.8 µM; in assay [4] it was 3.4 µM.
As for `COc1ccc(-c2oc3c(CC=C(C)C)c(OCCBr)cc(O)c3c(=O)c2OCCBr)cc1`, the MIC amounted to 10 µM in assay [1], 5 µM in [2], 5 µM in assay [3] and 5 µM in assay [4].
Consider `COc1ccc(-c2oc3c(CC=C(C)C)c(OCCCCN(C)C)cc(O)c3c(=O)c2OCCCCN(C)C)cc1`, for which the MIC in [1] is 12.5 µg/mL; in assay [2] it was 25 µg/mL; in assay [3], 12.5 µg/mL; in assay [4], 25 µg/mL.
With `COC(=O)[C@H](CCCNC(=N)N)NC(=O)[C@H](CCCNC(=N)N)NC(=O)COc1cc(O)c2c(=O)c(OCC(=O)N[C@@H](CCCNC(=N)N)C(=O)N[C@@H](CCCNC(=N)N)C(=O)OC)c(-c3ccc(OC)cc3)oc2c1CC=C(C)C`, the MIC in [1] amounted to 5.5 µM; in [2] it was 5.5 µM; in assay [3], 11 µM; in [4], 11 µM.
As to `CCN(CC)CCCCCCOc1cc(O)c2c(=O)c(OCCCCCCN(CC)CC)c(-c3ccc(OC)cc3)oc2c1CC=C(C)C`, the MIC in [1] was 3.13 µg/mL; in assay [2], 6.25 µg/mL; in assay [3], 3.13 µg/mL; in assay [4], 12.5 µg/mL.
Consider `CCN(CC)CCOc1cc(O)c2c(=O)c(OCCN(CC)CC)c(-c3ccc(OC)cc3)oc2c1CC=C(C)C`, for which the MIC in [1] is over 50 µg/mL; in [2] it was 50 µg/mL; in assay [3], 50 µg/mL; in [4] it was over 50 µg/mL.
Turning to H-GIGKFLKKAKKFGKAFVKILKK-OH, the MIC in [5], in assay [6], in assay [7], in assay [8], in assay [9] and in [10] was 16 to 64 µg/mL throughout. The MIC in assay [11], in assay [12], in assay [13], in assay [14], in [15] and in assay [16] was 16 to 64 µg/mL in each case. For the same compound, the Ratio in assay [17] lay within 2 to 8.
